ChEMBL document CHEMBL4513216, “Probing the Open Global Health Chemical Diversity Library for Multistage-Active Starting Points for Next-Generation Antimalarials” (ACS Infect Dis, 2020)

Assay: Toxicity liver stage against HepG2, at 10uM
Type: cell-based
Design: test concentration 10 uM, cell line HepG2-A16-CD81EGFP
Conditions: human, HepG2-A16-CD81EGFP cells; read-out: INHIBITION
In short: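 Uninfected HepG2-A16-CD81EGFP cells, 3 × 10^3 per well, 1536-well, plated on prespotted compound at 10 μM final, parasite-free screening media added to match infected plates; puromycin 10 μM positive, DMSO 0.5% negative; run in parallel with 48 h PbLuc assay at 37 °C, 5% CO2; viability by CellTiter-Glo luminescence, normalized to controls.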

Compound	cytotoxicity at 10 µM [%]
c1cncc(-c2nnc([C@H]3CCN(CC4CC4)C3)o2)c1	9.06
CN(C)c1ccc(C(CNS(=O)(=O)c2cccs2)N2CCCC2)cc1 (stereo not drawn)	2.31
CCc1cnc2c(c1NCc1ccc(OC)cc1)c(=O)n(C)c(=O)n2C	5.79
Cc1cc(=O)[nH]c(-n2nc(C)c(CCC(=O)Nc3nc(C)cs3)c2C)n1	5.61
O=C(Cn1cccn1)Nc1ccc(N2CCOCC2)cc1	-2.51
c1cnc(N2C[C@H](OCC3CCOCC3)[C@H]3COC[C@H]32)nc1	-1.92
Cn1nnc2c1C(COCC1CC1)CN(C(=O)[C@H]1CCCO1)C2 (stereo partly drawn)	-8.01
O=C(c1ncn2c1CNS(=O)(=O)c1ccccc1-2)N1CCCCCC1	9.79
Cc1cccc(COC[C@H]2CC[C@H]3[C@H](CCN3Cc3ccco3)O2)n1	-172
COc1cccc(CN2CCCC3(CCN(C(=O)c4ccco4)C3)C2)c1 (stereo not drawn)	6.34
O=C(NCCn1cccn1)c1nnc2ccccc2n1	-2.41
CCn1nc(C)c2nc(C(C)C)nc(NCCc3ccc(O)cc3)c21	18.1
CCN1CCN(c2ncc3c(=O)n(Cc4ccco4)ccc3n2)CC1	-15.9
Cc1cc(C(=O)N(C)Cc2cnn(C)c2C)n(C)n1	8.19
CN1CCC(CCc2ccnc(NC(=O)c3ccccn3)c2)CC1	-2.12
Cc1cc(N2CCOCC(Cc3ccc4[nH]ccc4c3)C2)ncn1 (stereo not drawn)	-3.77
OCC1CCCN(Cc2c(C3CCCC3)[nH]c3ncccc23)C1 (stereo not drawn)	6.35
CCOc1nnc(CN(CC)CC(=O)Nc2c(F)cccc2F)s1	-2.62
Cc1noc(C)c1CNC1CCN(c2ccccc2OC(F)F)C1 (stereo not drawn)	9.5
Cn1cnnc1S(=O)(=O)Cc1cc(Cl)c2c(c1)OCO2	-36.6
CCN(CC)S(=O)(=O)CC(=O)N1CCc2ccc(F)cc21	-4.73
COC(=O)c1cccc(C(=O)N(CCC#N)CC(C)(C)C)c1	7.72

Compound	cytotoxicity at 10 µM [%]
O=C(c1ccc(F)cc1)N(CCCO)S(=O)(=O)c1cccs1	-6.24
Cc1nc(CN2CCCC(C)(CO)C2)no1 (stereo not drawn)	5.89
CCc1ccc(C(=O)N2CCCC(c3nn[nH]n3)C2)cc1 (stereo not drawn)	4.6
Cc1cc(C)n(CCN2CCC(N(C)Cc3noc(C4CC4)n3)C2)n1 (stereo not drawn)	-2.92
CN1CCN(c2ccc(NCc3ccsc3)cn2)CC1	2.97
Cc1nc(NS(=O)(=O)c2ccc(C)c(Br)c2)no1	11.2
N#Cc1cccc(CNCCC(=O)N2CCc3sccc3C2)c1	1.04
CCc1cccc(OCCn2cccc(C#N)c2=O)c1	9.04
COc1ccc(-c2nnc(C(C)N3CCC4(CC3)OCCO4)o2)cc1 (stereo not drawn)	12.5
CCN(C(=O)CN1CCCN(c2nc(C)ns2)CC1)C1CC1	-4.08
c1csc(CCNC2CCc3ncnn3C2)c1 (stereo not drawn)	17.3
Cc1noc(C(C)N2CCN(c3ncnc4sccc34)CC2)n1 (stereo not drawn)	8.38
COc1ccc(CN(C)CCS(=O)(=O)c2ccc(Cl)cc2)cc1OC	2.68
CCC(=O)CNC(=O)CCn1nc2ccccn2c1=O	9.5
COCCNC(=O)Nc1cc2c(cc1SC)OCCO2	-3.59
NC(=O)C1CCN(C(=O)C2SCCc3sccc32)CC1 (stereo not drawn)	-6.02
NC(=O)C1CCCN1Cc1cccc(NC(=O)c2cc(Cl)cc(Cl)c2)c1 (stereo not drawn)	21.3
COc1ccc(C(=O)N2CCOCC2c2ccc(C)o2)cc1 (stereo not drawn)	-2.24
CN(Cc1ccco1)Cc1ccccc1CNC(=O)c1cnc[nH]1	2.6
CC(=O)NCCc1ccc(S(=O)(=O)N(C)C(C)CC(C)C)s1 (stereo not drawn)	-1.88
CN(C)CCN(Cc1ccc(Cl)cc1)C(=O)c1cnccn1	-1.85
O=C(NC1CC1)c1cc(NC(=O)N2CCOCC2)ccc1Cl	-4.15

Compound	cytotoxicity at 10 µM [%]
CC(NC(=O)c1ccnn1C)c1ccc(OCC2CC2)c(F)c1 (stereo not drawn)	48.8
Cc1cnn(CC2CN(CC(=O)Nc3cccnc3)CCO2)c1 (stereo not drawn)	8.1
Cc1ccc(-n2cc(S(=O)(=O)Nc3cccc(C(=O)O)c3C)cn2)cc1	-1.74
CCNC(=O)CN1CCC(OCC2CCCO2)CC1 (stereo not drawn)	-3.78
NC(=O)NC(=O)CCSCc1coc(-c2ccc(F)cc2)n1	-7.45
CN(Cc1ccncc1)C(CO)c1cccc(F)c1 (stereo not drawn)	2.35
Cc1oc(-c2ccccc2)nc1CN1CCC(c2ccnn2C)CC1	15.6
COc1ccc(C(N)=O)cc1NCc1ncc(-c2cccs2)o1	8.2
COc1ccc(C(N)=O)cc1NCc1nc(-c2cccs2)oc1C	1.83
CCCN(C)CC1CCN(c2ncc(Br)cn2)C1 (stereo not drawn)	-6.68
Cc1noc(-c2cccnc2N(C)Cc2cscn2)n1	-4.23
CC(C)(C)n1cc(C(=O)O)c(-c2ccc(F)cc2F)n1	6.92
COCC(=O)NCCC(=O)N1CCN(S(=O)(=O)c2ccc(Br)cc2)CC1	-38.2
CSCC(=O)Nc1ncn(Cc2cccc(Br)c2)n1	-12
Cc1cc(CN2CC[C@H]3C[C@@H](c4nc(C5CC5)cs4)O[C@@H]3C2)no1	-104
O=S(=O)(C1CC1)N1Cc2nccn2CC(Cn2cncn2)C1 (stereo not drawn)	1.02
CC(C)NC(=O)N1CCC2(CC1)CC[C@@]1(C(=O)N(C)C)CN(C)C[C@@H]21	-108
Cc1occc1C(=O)N1CC[C@H]2C[C@@H](c3nnc(C4CC4)o3)O[C@@H]2C1	-111
Cc1cccc(C(=O)N2CCn3c(CN4CCN(C)CC4)cnc3C2)n1	-75.2
CCCN1CCc2nc(N3CCOCC3)nc(NC(C)C)c2C1	-111
COCC1CN(C(=O)c2cccs2)Cc2nccn2C1 (stereo not drawn)	-104
COc1ccc(CN2CCC3(CC2)CCN(c2ncccn2)CC3)cc1	-1.08

Compound	cytotoxicity at 10 µM [%]
CC[C@@H](CO)Nc1nccc(-c2c[nH]c3cc(C(=O)OC)ccc23)n1	67.7
CC(C)[C@H]1CN(Cc2ccccn2)C[C@@H]1NS(=O)(=O)C1CC1	-0.578
Fc1ccc(CC2CCN(Cc3cscn3)CC2)cc1	-7.27
CC1CCCCN1C(=O)c1coc(COc2cccc3cnccc23)n1 (stereo not drawn)	-143
O=C(O)c1cccnc1N1CCN(Cc2ccc(F)cc2)C(CCO)C1 (stereo not drawn)	12.3
CC(C)=CCN1CCN(Cc2cccc(C)n2)CC1CCO (stereo not drawn)	1.99
O=C(NC1CC1)c1ccnc(N2CCOC(c3ccc(Cl)cc3)C2)c1 (stereo not drawn)	4.44
Cc1cnc(N2CCC(c3ccccc3)CC2)nc1-c1ccnn1C	4.68
O=C(CC1=CSC2=NCCN12)N1CCCC(CCc2cccc(F)c2)C1 (stereo not drawn)	5.21
CC(C)(C)c1ncc(C(=O)NCCSc2ccccn2)c(O)n1	-0.494
O=C(c1ccc(S(=O)(=O)NCC(F)F)cc1)N1C[C@H]2CNC[C@H]2C1	-13
OC1CCN([C@@H]2CCN(c3nc(-c4ccccc4)no3)C[C@H]2O)CC1	-9.88
Cc1ccccc1C(=O)NC[C@@H]1CCN(C(=O)C2(O)CCCC2)C[C@H]1O	-38.7
CC(=O)C(C)CC(=O)N(Cc1cccc(C)c1)C(C)C (stereo not drawn)	-3.73
CC(C)=CCC/C(C)=C/CN1CCN(C)C2(CCNC(=O)CC2)C1 (stereo not drawn)	-54.1
Cc1cc(N2CCC(n3cc(CN4CCC[C@@H]4CO)nn3)CC2)ccn1	4.9
CC(C)n1cc(C(=O)NCCCc2csc(N)n2)cn1	-4.36
O=C(O)c1ccc(CC2CCN(Cc3ccc(-c4cc[nH]n4)o3)C2)cc1 (stereo not drawn)	6.37
CN(C)CCC(Nc1nc(N)nc2c1CCNCC2)c1ccccc1 (stereo not drawn)	-4.32
COc1ccccc1[C@@H]1CN(Cc2ccc3nsnc3c2)C[C@H]1C(=O)O	-4.18
CCOCCN(CCOCC)c1nc(C)nc2sccc12	-126
CCC[C@H]1CN(c2nc(CO)cs2)C[C@@H]1NC(=O)C1(COC)CC1	-2.87

Compound	cytotoxicity at 10 µM [%]
CC(C)(C)CN1CCCC2(CCN(C(=O)c3cn[nH]c3)C2)C1 (stereo not drawn)	2.87
CCc1nc(C)c(CN2CCOC(CCCC(C)C)C2)[nH]1 (stereo not drawn)	-20
Cc1ccccc1-n1cc(-c2ccnc(N[C@H](CO)C(C)C)n2)cn1	4.43
CC(Cn1cncn1)NC(=O)c1cn(Cc2ccccc2F)nn1 (stereo not drawn)	-1.62
Cc1nc(N2CCCCC2)ncc1-c1cc(=O)[nH]c(N2CCCC2)n1	1
O[C@@H]1CN(c2nc3ccccc3s2)CC[C@H]1c1ccc2c(c1)OCO2	52.7
COc1cc(NC(=O)c2ccc(CN3CC[C@H](O)C3)cc2)cc(OC)c1	10.5
CS(=O)(=O)c1snnc1C1CCN(Cc2ccncc2)CC1	2.31
CCn1ccnc1CN1CCN(Cc2cccc(C#N)c2)CC1	-22.3
Cc1ccnc(NC(=O)c2ccc(-n3ncc(C#N)c3N)cc2)c1	1.22
COc1cc2c(cc1CNCc1cccnc1-n1cccn1)OC(C)C2 (stereo not drawn)	4.6
Cc1ncnc2c1CCN(C(=O)c1ccncc1F)CC2	-71.1
O=C(C1CC1)N1CCC2(CC1)COCCN2Cc1ccc(F)cc1	-69.4
Cn1cnc(S(=O)(=O)N2CC3(CCN(CC4CC4)C3)C2)c1	-99.2
O=C(Cc1ccccn1)N1CCN2C[C@H](OCCN3CCCC3)C[C@H]2C1	-77.2
Cc1ccc(N2CC[C@@H]3[C@@H]2CCN3C(=O)Cc2ccccc2)nn1	-93.1
CCN(CC)c1ccc2ccc(C(=O)N3CCCCO3)cn12	5.33
CN(C)C(=O)NC[C@@H]1OC[C@H]2CN(Cc3cccc(F)c3)CC[C@H]21	4.93
c1cc(CO[C@@H]2CC[C@H]3[C@H]2OCCN3CC2CCOCC2)ccn1	26.9
COc1ccc(CN2C[C@@H]3COC[C@@H](N4CCN(C)CC4)[C@@H]3C2)cc1	-103
